Test results as given in ChEMBL document CHEMBL4480390, “Cink4T, a quinazolinone-based dual inhibitor of Cdk4 and tubulin polymerization, identified via ligand-based virtual screening, for efficient anticancer therapy” (Eur J Med Chem, 2019).
Active and inactive are the calls of the source. The calls are words filed in the database; no cut-off is given here.

Tests used:
[1] = target: CDK6/cyclin D1 (Homo sapiens, UniProt Q00534); test: Inhibition of CDK6/cyclin D1 (unknown origin) using RBER-CHKtide as substrate measured after 1 hr by ADP-glo luminescence assay; type: protein-complex assay
Outline: (§1)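 ADP-Glo kinase assay with 200 ng Cdk-cyclin enzyme, ATP (125 µM in 2.5x mix) and 25 µg substrate (RBCTF or RBER-CHKtide, per Cdk). Buffer: Tris, MgCl2, BSA, DTT, MnCl2 cofactor, DMSO. Reaction 1 h at 21°C; ADP-Glo 40 min, then detection reagent 40 min. Luminescence read. IC50 by 4-parameter fit; three independent experiments.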

[2] = system: T47D; test: cells; details: Homo sapiens, 72 h
[3] = target: Cyclin-dependent kinase 4/cyclin D1 (Homo sapiens) (UniProt P11802+P24385); test: Inhibition of recombinant human N-terminal GST-tagged CDK4 (S4 to E303 residues)/Cyclin D1 (Q4 to I295 residues) expressed in sf9 cells at 10 uM using RBCTF as substrate measured after 1 hr by ADP-glo luminescence assay relative to control
[4] = target: Cyclin-dependent kinase 1/cyclin B1 (Homo sapiens, UniProt P06493); test: Inhibition of recombinant human N-terminal GST/His6-tagged CDK1 (M1 to M297 residues)/CyclinB1 (M1 to V433 residues) expressed in Sf9 insect cells using RBCTF as substrate measured after 1 hr by ADP-glo luminescence assay
[5] = target: T1, Tubulin (Sus scrofa) (UniProt P02554+P02550); test: Inhibition of porcine tubulin polymerization at 5 uM incubated for 1 min by fluorescence based assay; type: protein assay
Outline: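 Compounds added from 10x stocks in duplicate and warmed at 37°C ≤1 min. Ice-cold tubulin pre-mix then added. Fluorescent reporter read at ex 360/em 460 nm for 60 min. Paclitaxel served as enhancer control, CaCl2 as inhibitor control.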

[6] = system: A549; test: cells; details: Homo sapiens, A549, 72 h
[7] = system: Calu-1; test: cells; details: Homo sapiens, Calu-1, 72 h
[8] = target: Cyclin-dependent kinase 4/cyclin D1 (Homo sapiens, UniProt P11802); test: Inhibition of recombinant human N-terminal GST-tagged CDK4 (S4 to E303 residues)/Cyclin D1 (Q4 to I295 residues) expressed in sf9 cells using RBCTF as substrate measured after 1 hr by ADP-glo luminescence assay
Outline: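 ADP-Glo luminescence assay of Cdk4–cyclin D1 with RBCTF substrate, 200 ng enzyme, ATP 125 µM (2.5x working mix), Tris/MgCl2/BSA/DTT/MnCl2 buffer, 1 h at 21°C, then two 40-min reagent steps. IC50 from a four-parameter variable-slope sigmoidal fit of inhibition against concentration; mean ± SD from three independent experiments.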

[9] = target: T2, Cytochrome P450 1B1 (Homo sapiens, UniProt Q16678); test: Inhibition of recombinant human CYP1B1 expressed in baker's yeast-derived microsomes using 7-ethoxyresorufin as substrate by fluorescence assay
T2 sequence (Q16678 whole entry): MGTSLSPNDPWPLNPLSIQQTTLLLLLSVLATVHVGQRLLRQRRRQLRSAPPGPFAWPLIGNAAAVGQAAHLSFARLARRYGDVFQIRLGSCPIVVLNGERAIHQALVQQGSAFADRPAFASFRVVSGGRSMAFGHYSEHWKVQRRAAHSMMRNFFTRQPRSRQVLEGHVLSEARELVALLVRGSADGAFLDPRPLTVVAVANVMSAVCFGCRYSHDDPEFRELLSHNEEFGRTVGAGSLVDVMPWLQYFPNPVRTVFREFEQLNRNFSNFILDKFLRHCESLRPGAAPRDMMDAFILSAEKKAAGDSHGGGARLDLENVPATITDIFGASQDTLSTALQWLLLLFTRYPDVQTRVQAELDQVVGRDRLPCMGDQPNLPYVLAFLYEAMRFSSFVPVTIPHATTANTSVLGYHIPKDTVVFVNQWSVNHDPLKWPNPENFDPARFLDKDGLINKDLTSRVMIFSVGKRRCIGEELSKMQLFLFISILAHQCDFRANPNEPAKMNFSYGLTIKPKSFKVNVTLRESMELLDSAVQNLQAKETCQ

[10] = target: T3, Cytochrome P450 1A1 (Homo sapiens, UniProt P04798); test: Inhibition of recombinant human CYP1A1 expressed in baker's yeast-derived microsomes using 7-ethoxyresorufin as substrate by fluorescence assay; type: ADME
T3 sequence (P04798 whole entry): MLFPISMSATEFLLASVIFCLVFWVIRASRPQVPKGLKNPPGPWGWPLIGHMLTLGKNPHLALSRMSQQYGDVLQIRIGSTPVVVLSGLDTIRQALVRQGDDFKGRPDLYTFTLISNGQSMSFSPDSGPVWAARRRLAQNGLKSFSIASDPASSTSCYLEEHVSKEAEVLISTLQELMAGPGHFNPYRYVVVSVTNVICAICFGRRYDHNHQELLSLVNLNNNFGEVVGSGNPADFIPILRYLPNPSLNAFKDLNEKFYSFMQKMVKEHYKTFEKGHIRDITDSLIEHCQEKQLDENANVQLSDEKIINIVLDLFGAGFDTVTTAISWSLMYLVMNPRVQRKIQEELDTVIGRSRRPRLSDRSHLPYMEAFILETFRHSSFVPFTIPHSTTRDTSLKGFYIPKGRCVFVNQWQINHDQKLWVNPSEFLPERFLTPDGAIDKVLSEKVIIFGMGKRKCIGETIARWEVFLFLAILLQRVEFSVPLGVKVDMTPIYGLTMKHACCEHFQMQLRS

[11] = target: CDK9/cyclin T1 (Homo sapiens, UniProt P50750); test: Inhibition of N-terminal GST-HIS6 fusion protein tagged human full length CDK9 (M1 to F372 residues)/N-terminal HIS6-fused human Cyclin-T1 (M1 to K726 residues) expressed in Sf9 cells using RBCTF as substrate measured after 1 hr by ADP-glo luminescence assay
[12] = system: MDA-MB-468; test: cells; details: Homo sapiens, MDA-MB-468, 72 h
[13] = target: T4, Cytochrome P450 1A2 (Homo sapiens, UniProt P05177); test: Inhibition of recombinant human CYP1A2 expressed in baker's yeast-derived microsomes using 3-cyano-7-ethoxycoumarin as substrate by fluorescence assay; type: ADME
T4 sequence (P05177 whole entry): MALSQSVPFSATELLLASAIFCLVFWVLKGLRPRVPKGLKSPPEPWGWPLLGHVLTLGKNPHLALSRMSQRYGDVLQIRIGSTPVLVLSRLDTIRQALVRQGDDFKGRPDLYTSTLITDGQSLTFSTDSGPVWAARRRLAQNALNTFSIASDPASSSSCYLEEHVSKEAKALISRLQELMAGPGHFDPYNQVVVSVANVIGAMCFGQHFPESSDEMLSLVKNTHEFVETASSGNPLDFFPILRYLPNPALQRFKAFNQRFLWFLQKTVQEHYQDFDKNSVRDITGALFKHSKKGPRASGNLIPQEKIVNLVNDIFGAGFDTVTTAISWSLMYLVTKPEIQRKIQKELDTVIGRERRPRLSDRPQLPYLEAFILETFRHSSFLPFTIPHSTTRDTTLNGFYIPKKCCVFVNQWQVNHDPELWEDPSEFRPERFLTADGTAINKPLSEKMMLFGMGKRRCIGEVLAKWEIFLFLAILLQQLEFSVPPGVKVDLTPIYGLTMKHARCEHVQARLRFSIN

[14] = target: CDK2/Cyclin A2 (Homo sapiens, UniProt P24941); test: Inhibition of human full length N-terminal GST-fused CDK2 (M1 to L298 residues)/human full length Cyclin-A2 (M1 to L432 residues) expressed in Sf9 cells using histone H1 as substrate measured after 1 hr by ADP-glo luminescence assay
[15] = target: T1, Tubulin (Sus scrofa); test: Inhibition of porcine tubulin polymerization at 3 uM incubated for 1 min by fluorescence based assay; type: protein assay
[16] = target: CDK9/cyclin T1 (Homo sapiens) (UniProt O60563+P50750); test: Inhibition of N-terminal GST-HIS6 fusion protein tagged human full length CDK9 (M1 to F372 residues)/N-terminal HIS6-fused human Cyclin-T1 (M1 to K726 residues) expressed in Sf9 cells at 10 uM using RBCTF as substrate measured after 1 hr by ADP-glo luminescence assay relative to control; outline: as §1

Row | IC50 [1] [µM] | EC50 [2] [µM] | inhibition [3] [%] | IC50 [4] [µM] | inhibition [5] | EC50 [6] [µM] | EC50 [7] [µM] | IC50 [8] [µM] | IC50 [9] [µM] | IC50 [10] [µM] | IC50 [11] [µM] | EC50 [12] [µM] | IC50 [13] [µM] | IC50 [14] [µM] | inhibition [15] | inhibition [16] [%] | Compound
1 | > 100 | 4 | 89 | > 50 | Active | 3 | 6 | 1.5 | > 5 | > 5 | > 100 | > 50 | > 5 | > 50 | – | – | COc1ccccc1NC(=O)COc1ccc(-c2nc3ccccc3c(=O)[nH]2)cc1OC
2 | – | – | – | – | – | – | – | – | – | – | – | – | – | – | Active | – | CC[C@]1(O)C[C@@H]2CN(CCc3c([nH]c4ccccc34)[C@@](C(=O)OC)(c3cc4c(cc3OC)N(C)[C@H]3[C@@](O)(C(=O)OC)[C@H](OC(C)=O)[C@]5(CC)C=CCN6CC[C@]43[C@@H]65)C2)C1
3 | > 100 | 8.2 | 76 | > 50 | Active | 7.5 | 9.8 | 3.8 | > 5 | > 5 | > 50 | > 50 | > 5 | > 100 | – | 8 | COc1ccc(-c2nc3ccccc3c(=O)[nH]2)cc1OCC(=O)NC1CCCCC1
4 | – | – | 95 | – | – | – | – | – | – | – | – | – | – | – | – | -4 | CC(=O)c1c(C)c2cnc(Nc3ccc(N4CCNCC4)cn3)nc2n(C2CCCC2)c1=O
5 | – | – | – | – | – | – | – | – | – | – | – | – | – | – | inactive | – | CC(=O)O[C@H]1C(=O)[C@@]2(C)[C@H]([C@H](OC(=O)c3ccccc3)[C@]3(O)C[C@H](OC(=O)[C@H](O)[C@@H](NC(=O)c4ccccc4)c4ccccc4)C(C)=C1C3(C)C)[C@]1(OC(C)=O)CO[C@@H]1C[C@@H]2O
6 | – | 8 | 78 | – | Active | 7 | 9 | – | – | – | – | > 50 | – | > 100 | – | -5 | COc1cc(-c2nc3ccccc3c(=O)[nH]2)ccc1OS(C)(=O)=O
